Source: ChEMBL document CHEMBL3286094, “Synthesis and biological evaluation of novel bisbenzimidazoles as Escherichia coli topoisomerase IA inhibitors and potential antibacterial agents” (J Med Chem, 2014)
In brackets after ≈: the same amount, converted by molar mass. Activity calls are given as the source filed them. The rule behind the calls is not given here.

Legend:
[1] = test system: Escherichia coli; test: Bactericidal activity against gentamicin/kanamycin/tetracycline/nalidixic acid-resistant Escherichia coli 360 by agar plating method; type: functional
[2] = test system: Escherichia coli; test: Bactericidal activity against ampicillin/chloramphenicol/ciprofloxacin/gentamicin/tetracycline-resistant Escherichia coli 401 by agar plating method; type: functional
[3] = Inhibition of Escherichia coli DNA topoisomerase-1A using supercoiled pHOT1 plasmid DNA as substrate assessed as inhibition of DNA relaxation after 30 mins by agarose gel electrophoresis
Method in brief: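 Supercoiled plasmid DNA incubated with E. coli Topo IA in the presence of compound at […]. Relaxation products were resolved by electrophoresis on 1% agarose gel.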

[4] = test system: Escherichia coli; test: Inhibition of Escherichia coli DNA gyrase using relaxed pHOT1 plasmid DNA as substrate assessed as inhibition of DNA supercoiling up to 100 uM after 30 mins by agarose gel electrophoresis
[5] = species: Homo sapiens; test: Inhibition of human DNA topoisomerase-1B using supercoiled pHOT1 plasmid DNA as substrate assessed as inhibition of DNA relaxation at 100 uM after 30 mins by agarose gel electrophoresis
[6] = test system: Escherichia coli; test: Antibacterial activity against Escherichia coli DH5[alpha] assessed as growth inhibition after 18 to 24 hrs by broth microdilution method; type: functional
[7] = test system: Escherichia coli; test: Antibacterial activity against chloroamphenicol/ampicillin/kanamycin/trimethoprim/ciprofloxacin/nalidixic acid-resistant Escherichia coli 85 assessed as growth inhibition after 18 to 24 hrs by broth microdilution method; type: functional
[8] = test system: Escherichia coli; test: Antibacterial activity against ampicillin/chloramphenicol/ciprofloxacin/gentamicin/tetracycline-resistant Escherichia coli 401 assessed as growth inhibition after 18 to 24 hrs by broth microdilution method; type: functional
[9] = test system: Escherichia coli; test: Bactericidal activity against multidrug-resistant Escherichia coli IP9 isolated from water source by agar plating method
[10] = test system: Escherichia coli; test: Bactericidal activity against multidrug-resistant Escherichia coli IS 54 isolated from water source by agar plating method; details: IS 54, Water
[11] = test system: Escherichia coli; test: Bactericidal activity against tetracycline/trimethoprim-resistant Escherichia coli IST isolated from water source by agar plating method
[12] = test system: Escherichia coli; test: Bactericidal activity against ampicillin/trimethoprim/piperacillin-resistant Escherichia coli MKNJ isolated from water source by agar plating method
[13] = test system: Escherichia coli; test: Antibacterial activity against multidrug-resistant Escherichia coli IP9 isolated from water source assessed as growth inhibition after 18 to 24 hrs by broth microdilution method
[14] = test system: Escherichia coli; test: Bactericidal activity against ampicillin/trimethoprim/cefazolinl/piperacillin/cefuroxime/cefoxitine/cefepime/cefotaxime-resistant Escherichia coli KP21 isolated from water source by agar plating method
[15] = test system: Escherichia coli; test: Inhibition of Escherichia coli DNA topoisomerase-1A using supercoiled pHOT1 plasmid DNA as substrate assessed as inhibition of DNA relaxation at 5 to 100 uM after 30 mins by agarose gel electrophoresis in presence of 25 mM MgCl2
[16] = Binding affinity to d(ATATATATATATAT)2 DNA (unknown origin) by fluorescence spectroscopic analysis
Method in brief: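 Fluorescence titration of the compound with a poly(AT) DNA sequence, with the binding constant derived from the titration.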

[17] = test system: Escherichia coli; test: Binding affinity to Escherichia coli DNA topoisomerase-1A by isothermal titration calorimetric analysis in presence of MgCl2/KCl
Method in brief: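 Isothermal titration calorimetry with sequential injections of EcTopo 1A into the compound solution. Raw heats were corrected using injections of identical amounts of EcTopo 1A into buffer alone. Binding affinity constant and binding free energy were derived from the thermogram.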

[18] = test system: Escherichia coli; test: Antibacterial activity against Escherichia coli ATCC 25922 in iv dosed Balb/c systemic infection model assessed as increase in survival administered single bolus dose measured every day for 7 days; type: functional
Method in brief: (§1)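 Mice were infected intraperitoneally with E. coli ATCC 25922 suspended in saline. Treatment was a single bolus intravenous tail-vein injection at 3, 5 or 7 mg/kg body weight, dissolved in sterile water. A vehicle-only group served as control. Survival was monitored after infection.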

[19] = test system: Escherichia coli; test: Antibacterial activity against Escherichia coli ATCC 25922 in Balb/c systemic infection model assessed as increase in survival at 7 mg/kg, iv administered single bolus dose measured every day for 7 days relative to vehicle-treated control; type: functional; details: ATCC 25922, in Mus musculus, 168 h; method in brief: as §1
[20] = test system: Escherichia coli; test: Antibacterial activity against Escherichia coli ATCC 25922 in iv dosed Balb/c neutropenic thigh infection model assessed as concentration required to cause 1 log10CFU reduction per gram of thigh administered as single bolus dose at 2 hrs post inoculation measured after 24 hrs; type: functional
Method in brief: (§2)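 Neutropenic thigh infection with E. coli ATCC 25922. Compound was dosed at 3 and 5 mg/kg body weight/day. Read-out was thigh bacterial burden, expressed as log reduction and compared with the static level.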

[21] = test system: Escherichia coli; test: Antibacterial activity against Escherichia coli ATCC 25922 in iv dosed Balb/c neutropenic thigh infection model assessed as concentration required to cause 3 log10CFU reduction per gram of thigh administered as single bolus dose at 2 hrs post inoculation measured after 24 hrs; type: functional; method in brief: as §2
[22] = test system: Escherichia coli; test: Antibacterial activity against Escherichia coli ATCC 25922 in iv dosed Balb/c neutropenic thigh infection model assessed as reduction of bacterial burden in thigh administered as single bolus dose at 2 hrs post inoculation measured after 24 hrs; type: functional; method in brief: as §2

Row | Compound | MBC [1] [µg/mL] | MBC [2] [µg/mL] | IC50 [3] [µM] | inhibition [4] | inhibition [5] | MIC50 [6] [µg/mL] | MIC90 [6] [µg/mL] | MIC50 [7] [µg/mL] | MIC90 [7] [µg/mL] | MIC50 [8] [µg/mL] | MIC90 [8] [µg/mL] | MBC [9] [µg/mL] | MBC [10] [µg/mL] | MBC [11] [µg/mL] | MBC [12] [µg/mL] | MIC50 [13] [µg/mL] | MIC90 [13] [µg/mL] | MBC [14] [µg/mL] | other results
1 | CCOc1ccc(-c2nc3ccc(-c4nc5ccc(N6CCN(CCN(C)C)CC6)cc5[nH]4)cc3[nH]2)cc1 | 128 (≈ 251 µM) | 32 (≈ 62.8 µM) | 9.4 | inactive | inactive | 1 (≈ 1.96 µM) | 14.5 (≈ 28.5 µM) | 16 (≈ 31.4 µM) | 28.6 (≈ 56.1 µM) | 16 (≈ 31.4 µM) | 30.4 (≈ 59.6 µM) | 128 (≈ 251 µM) | 64 (≈ 126 µM) | 64 (≈ 126 µM) | 32 (≈ 62.8 µM) | 64 (≈ 126 µM) | 118 (≈ 232 µM) | 64 (≈ 126 µM) | –
2 | CCCN1CCN(c2ccc3nc(-c4ccc5nc(-c6ccc(OCC)cc6)[nH]c5c4)[nH]c3c2)CC1 | 2 (≈ 4.16 µM) | 2 (≈ 4.16 µM) | 2 | inactive | inactive | 0.2 (≈ 0.416 µM) | 0.8 (≈ 1.66 µM) | 1 (≈ 2.08 µM) | 1.7 (≈ 3.54 µM) | 1 (≈ 2.08 µM) | 1.7 (≈ 3.54 µM) | 4 (≈ 8.32 µM) | 2 (≈ 4.16 µM) | 2 (≈ 4.16 µM) | 4 (≈ 8.32 µM) | 1 (≈ 2.08 µM) | 3.1 (≈ 6.45 µM) | 4 (≈ 8.32 µM) | inhibition [15]: Active; K [16]: 7 ×10⁷ /M; Ka [17]: 6.8 ×10⁶ /M; Activity [18]: Dose-dependent effect; ED50 ([18]; ATCC 25922, in Mus musculus, 168 h): 5 mg/kg; survival at 7 mg/kg [19]: 75%; Activity [20]: 3 mg/kg/day; Activity [21]: 5 mg/kg/day; Activity [22]: Dose-dependent effect; MIC50 ([22]; ATCC 25922, Thigh): 0.2 µg/mL (≈ 0.416 µM)
3 | COc1ccc(-c2nc3ccc(-c4nc5ccc(N6CCN(c7ccncc7)CC6)cc5[nH]4)cc3[nH]2)cc1OC | 2 (≈ 3.76 µM) | 2 (≈ 3.76 µM) | 6.2 | inactive | inactive | 0.5 (≈ 0.941 µM) | 1.8 (≈ 3.39 µM) | 2 (≈ 3.76 µM) | 3.6 (≈ 6.77 µM) | 1 (≈ 1.88 µM) | 1.6 (≈ 3.01 µM) | 4 (≈ 7.52 µM) | 2 (≈ 3.76 µM) | 1 (≈ 1.88 µM) | 4 (≈ 7.52 µM) | 2 (≈ 3.76 µM) | 3.6 (≈ 6.77 µM) | 4 (≈ 7.52 µM) | –
4 | CCCN1CCN(c2ccc3nc(-c4ccc5nc(-c6ccc(OC)c(OC)c6)[nH]c5c4)[nH]c3c2)CC1 | 16 (≈ 32.2 µM) | 8 (≈ 16.1 µM) | 3 | inactive | Active | 2 (≈ 4.03 µM) | 3.2 (≈ 6.44 µM) | 8 (≈ 16.1 µM) | 15.2 (≈ 30.6 µM) | 4 (≈ 8.05 µM) | 7.2 (≈ 14.5 µM) | 16 (≈ 32.2 µM) | 16 (≈ 32.2 µM) | 16 (≈ 32.2 µM) | 8 (≈ 16.1 µM) | 8 (≈ 16.1 µM) | 15.4 (≈ 31 µM) | 16 (≈ 32.2 µM) | –
5 | COc1ccc(-c2nc3ccc(-c4nc5ccc(N6CCN(c7ncccn7)CC6)cc5[nH]4)cc3[nH]2)cc1OC | – | 32 (≈ 60.1 µM) | 6.2 | inactive | Active | 2 (≈ 3.76 µM) | 3.6 (≈ 6.76 µM) | 32 (≈ 60.1 µM) | 55.8 (≈ 105 µM) | 16 (≈ 30 µM) | 29 (≈ 54.4 µM) | – | 64 (≈ 120 µM) | 32 (≈ 60.1 µM) | 64 (≈ 120 µM) | 128 (≈ 240 µM) | – | 64 (≈ 120 µM) | –
6 | CCOc1ccc(-c2nc3ccc(-c4nc5ccc(N6CCN(CC)CC6)cc5[nH]4)cc3[nH]2)cc1 | 64 (≈ 137 µM) | 4 (≈ 8.57 µM) | 5.8 | inactive | Active | 0.5 (≈ 1.07 µM) | 0.7 (≈ 1.5 µM) | 4 (≈ 8.57 µM) | 6.9 (≈ 14.8 µM) | 2 (≈ 4.29 µM) | 3.7 (≈ 7.93 µM) | 8 (≈ 17.1 µM) | 8 (≈ 17.1 µM) | 8 (≈ 17.1 µM) | 8 (≈ 17.1 µM) | 4 (≈ 8.57 µM) | 7.2 (≈ 15.4 µM) | 8 (≈ 17.1 µM) | –
